Results on three compounds are retold here after paper PMC3466779 (Biochemistry, 2012).

Series [1] deals with T1, MtATP-PRT (Mycobacterium tuberculosis, UniProt P9WMN1).
T1 sequence (P9WMN1 1-284): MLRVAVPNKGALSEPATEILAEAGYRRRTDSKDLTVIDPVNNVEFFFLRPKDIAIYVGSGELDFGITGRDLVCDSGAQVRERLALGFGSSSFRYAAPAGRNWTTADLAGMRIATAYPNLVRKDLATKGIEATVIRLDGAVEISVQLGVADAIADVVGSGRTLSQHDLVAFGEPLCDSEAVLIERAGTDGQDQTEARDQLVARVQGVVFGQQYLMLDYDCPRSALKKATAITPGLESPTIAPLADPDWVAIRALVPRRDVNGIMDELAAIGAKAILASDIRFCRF
Nature of the series: Steady-state inhibition studies with L-histidine. It counts as biochemical. Particulars: for Kii: 7 mM MgCl2, 200 mM KCl.

The target in series [2] is T1, MtATP-PRT. Nature of the series: pH studies of L-histidine inhibition. The note with it: 0.8 mM PRPP fixed. It counts as biochemical.
Series [3] deals with T1, MtATP-PRT. Nature of the series: Pre-steady-state stopped-flow burst kinetics. Format: biochemical.
In series [4] the target is T1, MtATP-PRT. Put plainly: STD-NMR saturation transfer. Format: binding. Particulars: 0.6 mM L-histidine, 30 μM HisG, 25 °C. In short, it runs like this:
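STD 1H NMR was run at 14.4 T with 30 μM enzyme and 0.6 mM L-histidine in 50 mM sodium phosphate at each pH, 25 °C. Saturation times of 0.2–2.0 s in 0.2 s steps were recorded interleaved, with on-resonance protein presaturation at 0.8 ppm. A single off-resonance control used 2 s. Water was suppressed by excitation sculpting. Read-out was percent transfer per histidine proton.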

Series [5] addresses T1, MtATP-PRT. Put plainly: Gel filtration, solution oligomeric state. Particulars: 20 mM Tris-HCl pH 8, 100 mM NaCl; 2 mM L-histidine, or ATP. In short, it runs like this: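 Recombinant enzyme was expressed in E. coli BL21(DE3)pLysS and Ni-NTA purified. It was injected at 0.1–10 mg/mL onto a Sephacryl S-200 column calibrated with molecular-weight standards. Elution was isocratic for 1.5 column volumes at 0.5 mL/min in 20 mM Tris-HCl pH 8, 100 mM NaCl, with or without 2 mM L-histidine. Apparent mass was read from elution position.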
Background: In gel filtration, larger molecules generally elute earlier.

For series [6] the following is noted: no reference given, cited from earlier work.
Series [7] has as its target Lactococcus lactis ATP-PRT. Particulars: pH 8; cited from earlier work.
Series [8] concerns the target T1, MtATP-PRT. Nature of the series: Steady-state kinetics: initial velocities of the forward reaction. Format: biochemical.

Each structure is given as a SMILES string. Values joined by “and” are separate entries in the source; they are usually repeats but may differ in a detail not shown here. Identical values can stand only once.

As a reminder, the Ki is a measure of affinity in units of concentration, obtained from inhibition or displacement. Usually IC50 stands for the midpoint of a concentration-inhibition curve. Lower therefore signals greater potency in that assay. A word on the Kd: it is the concentration at which binding is half-saturated. A word on the koff: it is a measure of how fast the partners let go of each other. Usually kon stands for a measure of how fast the partners come together. As to `N[C@@H](Cc1c[nH]cn1)C(=O)O` [L-histidine], the Ki in series [1] was 25.7 ± 12.8 µM; in series [7] it was 81 µM. The IC50 in series [1] (IC50,L-histidine, 50 mM Tris-HCl pH 8.5, 7 mM MgCl2, 200 mM KCl, 1.6 mM ATP, 0.8 mM PRPP, 25 °C) is 33.3 µM and 33 µM. Also, the Hill number in series [1] (IC50 curve, pH 8.5, 1.6 mM ATP, 0.8 mM PRPP) was determined as 1.5. Moreover, the Kii in series [1] (pH 8.50 (Tris-HCl), varied ATP, 0.8 mM PRPP fixed, 25 °C) was 27.9 ± 1.9 µM; in series [1] (pH 8.50, varied PRPP, 1.6 mM ATP fixed, 25 °C), 23.5 ± 6.5 µM; in series [2] (pH 8.00, varied ATP), 4 µM and 4.0 ± 0.4 µM; in series [2] (pH 8.25, varied ATP) it was 7.9 ± 1.5 µM; in series [2] (pH 8.50 (pH series), varied ATP) it was 28.3 ± 2.1 µM; in series [2] (pH 8.75, varied ATP) it was 26.8 ± 1.5 µM. Also, the Kii amounted to 50.4 ± 5.5 µM in series [2] (pH 9.00, varied ATP) and 109.4 ± 6.8 µM in series [2] (pH 9.25, varied ATP). Further, the “nature of inhibition versus ATP (in words)” value in series [1] (varied ATP, saturating PRPP, pH 8.5) was “linear and uncompetitive”. The “nature of inhibition versus PRPP (in words)” value in series [1] (varied PRPP, saturating ATP, pH 8.5) was “linear and noncompetitive”. In series [3], this compound yielded a Kd of 27.9 ± 3.2 µM. The off-rate (koff) in series [3] (pH 8.5, read-out: koff,L-histidine) turned out to be 0.95 ± 0.03 s⁻¹. Also, in series [3] (pH 8.5, read-out: kon,L-histidine), the kon worked out at 4880 ± 717 M⁻¹ s⁻¹. Also, the “% saturation transfer to L-histidine protons, Cα-H” value in series [4] (pH 5.5), in series [4] (pH 6.0), in series [4] (pH 6.5), in series [4] (pH 7.5), in series [4] (pH 8.0) and in series [4] (pH 8.5) was 0% in each case. Moreover, the “% saturation transfer to L-histidine protons, Cα-H” value in series [4] (pH 9.0) stood at 0%. Besides, the “% saturation transfer to L-histidine protons, Cβ-H2” value in series [4] (pH 5.5), in series [4] (pH 6.0), in series [4] (pH 6.5), in series [4] (pH 7.5), in series [4] (pH 8.0) and in series [4] (pH 8.5) was 0% in each case. Further, the “% saturation transfer to L-histidine protons, Cβ-H2” value in series [4] (pH 9.0) amounted to 0%. Moreover, the “% saturation transfer to L-histidine protons, Cδ2-H” value in series [4] (pH 5.5) is on record as 0%; in series [4] (pH 6.0), 0%; in series [4] (pH 6.5) it was 0%; in series [4] (pH 7.5), 0%; in series [4] (pH 8.0) it was 36.9%; in series [4] (pH 8.5), 81.6%. Moreover, in series [4] (pH 9.0), the “% saturation transfer to L-histidine protons, Cδ2-H” value worked out at 100%. Further, the “% saturation transfer to L-histidine protons, Cε1-H” value in series [4] (pH 5.5) is listed as 0%; in series [4] (pH 6.0), 0%; in series [4] (pH 6.5), 0%; in series [4] (pH 7.5) it was 0%; in series [4] (pH 8.0) it was 40.4%; in series [4] (pH 8.5), 88.2%. The “% saturation transfer to L-histidine protons, Cε1-H” value in series [4] (pH 9.0) amounted to 100%. Besides, the “influence of ligand on the hexameric oligomeric state of MtATP-PRT” value in series [5] is given as “not influenced”. Also, the “pKa of the imidazole group” value in series [6] (background statement) is listed as around 6.0. Further, the “pKa of the α-amino group” value in series [6] (stated in discussion) is around 9.

Consider `O[C@@H](CS)[C@@H](O)CS` [DTT], for which the “effect of the thiol reducing agent on the time course” value in series [8] (data not shown) was “did not alter the time course”.

On to `[Cl-].[Cl-].[Mg+2]` [MgCl2], for which, in series [8] (Table 1, saturating substrates, 200 mM KCl, 25 °C), the “Kact,Mg^2+” value was 1900 ± 600 µM. For the same compound, the “Apparent Kact for MgCl2” value in series [8] (saturating concentrations of both substrates, 200 mM KCl) was 1.9 ± 0.6 mM.
